This note sets out measurements from publication PMC6682041 (ACS Omega, 2019).

The target in one test is human recombinant GSK-3β (Homo sapiens, UniProt P49841). Nature of the test: biochemical.
Test [1] has as its target T1, electric eel AChE (Electrophorus electricus, UniProt O42275). Nature of the test: Cholinesterase enzyme inhibition assay. The class given is biochemical. Put shortly:
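Electric eel AChE, added as a 0.36 U/mL solution, was preincubated 15 min at room temperature in sodium phosphate buffer (pH 8.0) with test compound dissolved in 10% DMSO. DTNB and […] substrate were then added, with a further 10 min at room temperature. Absorbance was read at 412 nm, in triplicate. % inhibition = (1 − T/C) × 100; IC50 from the log dose–inhibition curve.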

For test [2], the target named is T1, electric eel AChE. The test is described as follows: Enzyme kinetics of AChE inhibition. The class given is biochemical. The settings on record: for AChE inhibition type: determined by the Lineweaver–Burk plot. Put shortly: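 Electric eel AChE (0.36 U/mL solution) was preincubated 15 min at RT with the test compound (0.5–10 µM, from 10% DMSO) in sodium phosphate buffer pH 8.0. DTNB and acetylthiocholine (0.1, 0.3, 0.6 […]) were then added, with 10 min at RT and A412 read. Run in triplicate. Inhibition type came from Lineweaver–Burk plots and Ki from Dixon plots.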

Test [3] has as its target T2, horse serum BChE (Equus caballus, UniProt P81908). Nature of the test: Cholinesterase enzyme inhibition assay. The class given is biochemical.
For test [4], the target named is T3, human recombinant β-secretase (BACE1) (Homo sapiens, UniProt P56817). The test is described as follows: BACE1 enzyme inhibition assay. The class given is biochemical.
Test [5] addresses T3, human recombinant β-secretase (BACE1). Nature of the test: Enzyme kinetics of BACE1 inhibition. The settings on record: for BACE1 inhibition type: determined by the Lineweaver–Burk plot. The class given is biochemical. In outline:
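FRET kit using human recombinant β-secretase (1.0 U/mL solution) in assay buffer pH 4.5. The test compound (0.625–5 µM) was mixed with substrate at 250, 375 or 750 nM and incubated 60 min at RT in the dark. Fluorescence was read at ex 545/em 585 nm, and inhibition taken from the 0 to 60 min change versus control. Lineweaver–Burk plots gave the mechanism; Dixon plots gave Ki.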

In test [6] the target is T2, horse serum BChE. Nature of the test: Enzyme kinetics of BChE inhibition. In kind it is biochemical. The settings on record: for BChE inhibition type: determined by the Lineweaver–Burk plot. Put shortly:
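Horse serum BChE (0.36 U/mL solution) was preincubated 15 min at RT with the test compound (1.25–10 µM, from 10% DMSO) in sodium phosphate buffer pH 8.0. Reaction started with DTNB plus butyrylthiocholine (0.1, 0.3, 0.6 […]), then 10 min at RT and A412 read. Run in triplicate. Lineweaver–Burk plots gave the inhibition mode; Dixon plots gave Ki.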

For another test, the target named is Aβ25–35 (Homo sapiens, UniProt P05067). The test is described as follows: Self-induced Aβ25–35 aggregation inhibition assay. The settings on record: read-out: inhibition of self-induced Aβ25–35 aggregation. In kind it is biochemical. In outline: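 Aβ25–35 was lyophilized from HFIP, taken to a 0.4 mM stock in 65% acetonitrile and diluted 2-fold in 69 mM phosphate pH 7.0. Test compound (0.2, 2, 20 µM) or reference inhibitor (10 µM) was added, then 24 h at 4 °C. ThT (25 µM, glycine–NaOH pH 8.5) was added, with 5 min before reading ex 446/em 490 nm. %inhibition = 100 − (Fi/Fc × 100); mean ± SD, n=3.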

T1 sequence (O42275 24-633): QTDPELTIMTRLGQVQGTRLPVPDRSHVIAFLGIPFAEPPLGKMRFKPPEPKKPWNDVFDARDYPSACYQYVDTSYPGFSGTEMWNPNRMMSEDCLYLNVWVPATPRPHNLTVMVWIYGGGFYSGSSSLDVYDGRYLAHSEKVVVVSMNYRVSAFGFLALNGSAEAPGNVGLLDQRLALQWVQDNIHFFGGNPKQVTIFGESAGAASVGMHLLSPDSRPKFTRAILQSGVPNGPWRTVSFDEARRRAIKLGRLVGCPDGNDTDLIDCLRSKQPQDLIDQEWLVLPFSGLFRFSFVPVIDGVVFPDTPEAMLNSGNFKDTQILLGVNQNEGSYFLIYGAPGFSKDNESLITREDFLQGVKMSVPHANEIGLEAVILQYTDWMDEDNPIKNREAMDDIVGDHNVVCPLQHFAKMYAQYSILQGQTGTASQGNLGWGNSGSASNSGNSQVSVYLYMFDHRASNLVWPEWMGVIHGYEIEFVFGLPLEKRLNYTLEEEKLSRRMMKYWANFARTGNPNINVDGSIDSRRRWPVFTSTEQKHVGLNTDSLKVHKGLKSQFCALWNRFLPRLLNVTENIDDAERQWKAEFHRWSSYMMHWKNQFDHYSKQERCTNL
T2 sequence (P81908 whole entry): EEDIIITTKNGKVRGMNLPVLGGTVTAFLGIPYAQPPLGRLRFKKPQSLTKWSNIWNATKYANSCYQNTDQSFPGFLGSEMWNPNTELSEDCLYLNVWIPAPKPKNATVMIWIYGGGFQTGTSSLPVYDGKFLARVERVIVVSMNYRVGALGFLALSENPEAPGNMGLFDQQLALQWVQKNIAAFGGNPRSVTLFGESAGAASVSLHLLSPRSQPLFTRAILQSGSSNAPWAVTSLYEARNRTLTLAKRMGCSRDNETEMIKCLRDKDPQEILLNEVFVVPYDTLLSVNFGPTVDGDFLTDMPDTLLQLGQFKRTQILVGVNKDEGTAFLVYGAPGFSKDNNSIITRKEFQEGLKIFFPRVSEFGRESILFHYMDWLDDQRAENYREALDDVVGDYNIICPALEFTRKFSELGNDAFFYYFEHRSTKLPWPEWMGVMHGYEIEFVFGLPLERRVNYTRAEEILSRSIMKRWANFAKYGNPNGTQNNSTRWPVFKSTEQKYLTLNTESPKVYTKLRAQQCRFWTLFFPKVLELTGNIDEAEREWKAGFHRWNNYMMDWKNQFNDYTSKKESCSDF
T3 sequence (P56817 46-501): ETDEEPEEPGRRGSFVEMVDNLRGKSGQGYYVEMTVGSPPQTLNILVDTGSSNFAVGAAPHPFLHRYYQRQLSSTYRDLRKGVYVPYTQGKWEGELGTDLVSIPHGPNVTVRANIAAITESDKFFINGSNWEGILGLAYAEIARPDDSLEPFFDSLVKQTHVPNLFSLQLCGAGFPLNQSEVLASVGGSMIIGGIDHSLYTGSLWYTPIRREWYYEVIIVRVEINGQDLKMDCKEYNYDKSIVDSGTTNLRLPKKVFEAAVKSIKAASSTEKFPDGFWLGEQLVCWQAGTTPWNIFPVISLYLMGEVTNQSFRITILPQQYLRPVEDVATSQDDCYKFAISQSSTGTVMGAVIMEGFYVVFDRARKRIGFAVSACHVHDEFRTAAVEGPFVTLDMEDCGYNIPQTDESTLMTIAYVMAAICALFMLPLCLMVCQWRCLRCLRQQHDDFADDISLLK
Chain of human recombinant GSK-3β (P49841 whole entry): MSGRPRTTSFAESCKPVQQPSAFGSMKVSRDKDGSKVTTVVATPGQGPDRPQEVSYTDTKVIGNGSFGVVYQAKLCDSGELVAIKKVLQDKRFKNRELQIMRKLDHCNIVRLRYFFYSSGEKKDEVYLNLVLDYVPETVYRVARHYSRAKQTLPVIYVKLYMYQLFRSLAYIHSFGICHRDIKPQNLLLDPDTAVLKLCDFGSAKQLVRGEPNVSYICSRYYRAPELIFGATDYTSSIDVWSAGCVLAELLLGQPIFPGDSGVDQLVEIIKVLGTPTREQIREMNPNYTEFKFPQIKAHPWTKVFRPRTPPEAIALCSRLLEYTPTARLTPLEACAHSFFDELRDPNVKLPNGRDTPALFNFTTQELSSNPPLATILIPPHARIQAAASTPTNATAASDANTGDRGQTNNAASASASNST

Turning to `OCc1c(Br)c(O)c(O)c(Br)c1Br` [Compound 1, 2,3,6-tribromo-4,5-dihydroxybenzyl alcohol], the concentration for half-maximal inhibition (IC50) at human recombinant GSK-3β stood at 229 ± 12.1 µM; at electric eel AChE [1] it was 7.31 ± 0.25 µM; at horse serum BChE [3], 8.95 ± 2.18 µM; in test [4], 5.16 ± 0.6 µM. Moreover, the Ki on electric eel AChE [2] came to 0.58 µM; in test [5] it was 3.1 µM; on horse serum BChE [6], 1.15 µM. Also, the AChE inhibition type result at electric eel AChE [2] is “mixed”. Besides, the BACE1 inhibition type result in test [5] is reported as “noncompetitive”. The BChE inhibition type result on horse serum BChE [6] is listed as “competitive”. Besides, the inhibition at 20 µM on Aβ25–35 turned out to be 66.8%.
`COCc1c(Br)c(O)c(O)c(Br)c1Br` [Compound 2, 2,3,6-tribromo-4,5-dihydroxybenzyl methyl ether]: the IC50 is 140 ± 15.1 µM at human recombinant GSK-3β, 9.61 ± 0.35 µM against electric eel AChE [1], 14.4 ± 0.27 µM at horse serum BChE [3] and 4.79 ± 0.82 µM in test [4]. The Ki at electric eel AChE [2] came out at 0.71 µM; in test [5] it was 0.7 µM; on horse serum BChE [6], 0.51 µM. The AChE inhibition type entry on electric eel AChE [2] is “mixed”. Also, the BACE1 inhibition type entry in test [5] is “noncompetitive”. Further, the BChE inhibition type result on horse serum BChE [6] is “competitive”. In addition, the inhibition at 20 µM on Aβ25–35 was 56.7%.
For the compound `Oc1c(O)c(Br)c(COCc2c(Br)c(O)c(O)c(Br)c2Br)c(Br)c1Br` [Compound 3, bis-(2,3,6-tribromo-4,5-dihydroxybenzyl) ether], the IC50 on human recombinant GSK-3β was 56.5 ± 2.48 µM; against electric eel AChE [1], 2.66 ± 0.24 µM; at horse serum BChE [3], 4.03 ± 0.15 µM; in test [4], 2.32 ± 0.1 µM. Also, the figures for the Ki (at electric eel AChE [2]; in test [5]; at horse serum BChE [6]) were 0.64 µM, 1.24 µM and 0.37 µM, respectively. For the same compound, on electric eel AChE [2], the AChE inhibition type entry is given as “mixed”. The BACE1 inhibition type result in test [5] is on record as “competitive”. The BChE inhibition type entry on horse serum BChE [6] is given as “competitive”. In addition, on Aβ25–35, the inhibition at 20 µM was determined as 58.5%.
At electric eel AChE [1], `COc1ccc2cc3[n+](cc2c1OC)CCc1cc2c(cc1-3)OCO2` [berberine, reference compound] yielded an IC50 of 1.17 ± 0.09 µM.
Consider `COc1cc(/C=C/C(=O)CC(=O)/C=C/c2ccc(O)c(OC)c2)ccc1O` [curcumin, reference compound], for which the inhibition at 10 µM at Aβ25–35 was 52.4%.
For the compound `O=c1cc(-c2ccc(O)c(O)c2)oc2cc(O)cc(O)c12` [luteolin, reference compound], the IC50 on human recombinant GSK-3β worked out at 5.42 ± 0.19 µM.

As usually defined, the IC50 is the concentration needed to halve the response being measured. As a reminder, the Ki is the dissociation constant of the complex between target and ligand, obtained from inhibition or displacement. A word on the inhibition: it is the relative decrease from the control value, in per cent.
